Assay outcomes deposited in PubChem BioAssay by The Scripps Research Institute Molecular Screening Center.
CHRM5 agonist: agonists of human muscarinic M5 receptor (CHRM5). P08912. CHO-K1 hM5 cells, Fluo-8 calcium fluorescence; 0% DMSO wells, 100% maximal acetylcholine response. activation, % at 3 µM. 360,000 tested, 0.19% active. AID 624037;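 active = activation above the run's mean over test compounds plus 3 SD, cut at about 23% in these data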;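 also: signal is peak over basal fluorescence ratio across the kinetic read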
Target sequence (P08912 whole entry, looked up): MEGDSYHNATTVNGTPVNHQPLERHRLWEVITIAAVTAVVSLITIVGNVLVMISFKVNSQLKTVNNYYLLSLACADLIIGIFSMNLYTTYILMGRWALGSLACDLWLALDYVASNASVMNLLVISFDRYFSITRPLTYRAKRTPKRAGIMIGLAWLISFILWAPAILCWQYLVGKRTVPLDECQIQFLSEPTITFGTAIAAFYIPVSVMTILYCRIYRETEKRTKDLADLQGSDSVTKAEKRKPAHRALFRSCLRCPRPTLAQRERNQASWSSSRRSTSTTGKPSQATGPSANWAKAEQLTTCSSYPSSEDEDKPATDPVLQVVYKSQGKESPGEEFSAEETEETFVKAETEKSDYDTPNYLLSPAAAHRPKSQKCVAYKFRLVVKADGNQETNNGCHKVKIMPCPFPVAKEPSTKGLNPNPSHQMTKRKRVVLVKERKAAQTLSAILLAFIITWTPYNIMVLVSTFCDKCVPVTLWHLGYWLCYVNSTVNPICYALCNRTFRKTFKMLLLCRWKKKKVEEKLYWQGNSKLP
M5 PAM: potentiates acetylcholine response at human M5 receptor | activation, % at 3 µM | CHO-K1 hM5, Fluo-8 calcium, ACh EC20 PAM; 0% = ACh EC20, 100% = ACh EC100 | P08912 | 360,000 tested, 0.3% active;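 active = activation above the run cutoff, the mean activation of all test compounds plus 3 SD, cut at about 18% in these data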
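Assay system: CHO-K1 hM5 cells. Also added: acetylcholine at EC20 concentration, added after compound. Dosing: 3 µM, single dose. Times: compound preincubation 140 s before EC20 acetylcholine addition. Signal: Fluo-8 calcium fluorescence. Measure: % activation relative to EC20 and EC100 ACh responses. Repeats: singlicate, one well per test compound.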
CHRM4 antagonist: CHRM4 antagonism in calcium assay; P08173; CHO-hM4 cells, ACh EC80, Fluo-8 calcium fluorescence; inhibition, % at 3 µM; 360,000 tested, 0.73% active;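 active = inhibition above its plate's cutoff, the mean inhibition of sample wells plus 3 SD, cut at about 27% in these data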
M5 antag: antagonists of human muscarinic M5 receptor (CHRM5); 360,000 tested, 0.59% active; CHO-hM5 cells, Fluo-8 calcium fluorescence, ACh EC80; P08912; inhibition, % at 3 µM;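 active = inhibition above a per-plate cutoff, the mean of that plate's test compounds plus 3 SD, cut at about 27% in these data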
CHRM4 PAM: CHRM4 positive allosteric modulation | P08173 | CHO-K1 hM4/Gqi5, Fluo-8 calcium fluorescence, ACh EC20; 0% = ACh EC20, 100% = maximal ACh | activation, % at 3 µM | 360,000 tested, 0.4% active | AID 624126;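 active = activation above its plate's cutoff, the mean activation of sample wells plus 3 SD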
M4 ag: CHRM4 agonism in calcium assay; AID 624127; P08173; 360,000 tested, 0.14% active; activation, % at 3 µM; CHO-K1 hM4/Gqi5, Fluo-8 calcium fluorescence; vehicle 0%, full acetylcholine response 100%;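 active = activation above the run mean over all test wells plus 3 SD, cut at about 32% in these data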;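 also: peak over basal fluorescence ratio per well then scaled between controls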
Large screens that a line does not name were inactive. An excerpt weighted towards active compounds, which were near 1.9% of everything screened.

COc1ccccc1CNS(=O)(=O)c1ccc(N2CCCC2)cc1Br	none
CC(Oc1cccc2ccccc12)C(=O)N/N=C/c1cccnc1 (centres undefined)	CHRM4 PAM 22
CNc1ccc(C2(O)C(=O)c3ccccc3C2=O)cc1	none
O=C(CN1C(=O)NC2(CCCCC2)C1=O)Nc1ccc(Cl)cc1	none
Cc1ccc(C)c(CC(=O)N2CCCC(c3cc(C(=O)NCc4ccccc4)no3)C2)c1 (centres undefined)	none
CN(C)CCOc1ccc(-c2c(-c3ccccc3)sc3ccccc23)cc1	CHRM4 antagonist 28
CC1=CC(C/C(C)=C/COc2ccc3ccc(=O)oc3c2)OC1=O (centres undefined)	CHRM4 PAM 34.8
CCCOc1ccc(F)cc1-c1cc(C(=O)NCc2cccs2)[nH]n1	none
Brc1ccc2c(c1)CN1CCCC1=N2	none
CCOc1cccc(-c2c(C(=O)N/N=C/c3ccncc3)nnn2-c2nonc2N)c1	none
Cc1[nH]c2ccccc2c1/C=N/NC(=O)c1cccc([N+](=O)[O-])c1	none
CCOc1ccc(OCCSc2nc3ccccc3[nH]2)cc1	none
CCCCN(C)C(=O)c1ccc(CS(=O)(=O)c2ccccc2C)o1	CHRM4 PAM 17.8
O=[N+]([O-])c1cc(S(=O)(=O)NCCN2CCOCC2)ccc1Sc1nnnn1-c1ccccc1	CHRM4 antagonist 49
O=C(NC(=S)N1CCCCC1c1cccnc1)c1ccc(F)cc1 (centres undefined)	none
Cc1nc(N)sc1C(=O)N/N=C/c1ccc([N+](=O)[O-])cc1	none
COc1ccc(NC(=O)Nc2ccc(OCC(=O)N3CCOCC3)cc2)cc1OC	none
Cc1nnsc1C(=O)N1CCCC(C)(C(=O)NS(=O)(=O)C2CC2)C1 (centres undefined)	CHRM4 PAM 20
Cc1ccc(S(=O)(=O)N2c3ccccc3OCC2C(C)(C)C)cc1 (centres undefined)	M5 PAM 20.7
COc1ccccc1Cc1c(C2CCCCC2)nc2c3ccccc3ccn12	M5 PAM 18.3
COc1ccccc1NC(=O)Cc1nnc(SCC(=O)NC2CCCCC2C)n1C (centres undefined)	M5 antag 31.1
Cc1ccc(NC(=O)CSc2nnc(NC(=O)c3ccco3)s2)cc1	none
Cc1ccc(-n2c(C)cc(/C=C3\NC(=O)NC3=O)c2C)c(C)c1	CHRM4 antagonist 35
Cc1ccccc1OCCC(=O)OCC(=O)NC1CCCCC1	none
Cc1ccc(-n2nc3ccc(N)cc3n2)cc1C	M5 PAM 21, CHRM4 PAM 16
COc1ccc(CC(=O)NNC(=O)c2ccco2)cc1OC	none
C1CCN(CC2CCCCN2)CC1 (centres undefined)	none
Cn1c2ccccc2c(=O)c2ccc(C#CC3(O)CCCCC3)cc21	M4 ag 37
OC(c1cc(-c2cccc(Cl)c2)nc2ccccc12)C1CCCCN1 (centres undefined)	CHRM4 antagonist 37
CNC(=S)NC1CC2CCCC(C1)N2Cc1ccc(C)cc1 (centres undefined)	M5 PAM 28
c1ccc(-c2noc(C3CCC3)n2)nc1	M5 PAM 18
O=C1C=C(NNC(=O)c2ccncc2)CC(c2ccccc2)C1 (centres undefined)	CHRM5 agonist 33
C[C@@H]1CC=C[C@H]2[C@H]1C(=O)N(Cc1ccccc1)[C@H]2c1ccc2ccccc2c1Br	M5 PAM 22
O=[N+]([O-])c1cccc(-n2nnnc2CN2CCCC2)c1	none
O=C(Nc1ccc2c(c1)OCCO2)C(c1ccnc2ccccc12)N1CCN(c2ccc(C(F)(F)F)cn2)CC1 (centres undefined)	none
Cc1[nH]c2ccccc2c1/C=N/Nc1ccc([N+](=O)[O-])cc1	M5 antag 31
COc1ccc(C(=O)NCC(=O)OCc2c(Cl)cccc2Cl)cc1OC	none
CSc1nnc(-c2cccc(C)c2)n1N	CHRM4 PAM 32
CN1C(=O)/C(=C/c2ccccc2OCc2cccc(F)c2)N(C)C1=S	CHRM4 antagonist 65, M5 antag 45
O=Cc1c(Nc2cccc(C(F)(F)F)c2)nc2ccccn2c1=O	CHRM4 PAM 16
Cc1ccc(NC(=O)c2cc(S(=O)(=O)N3CCCC3)cn2C)cc1	none
CCC1(c2ccc(F)cc2)NC(=O)N(CC(=O)Nc2ccccc2Cl)C1=O (centres undefined)	CHRM5 agonist 33.0
CCSc1nncn1/N=C/c1ccc(OC)c(OC)c1	none
CN(C(=O)COC(=O)c1cccc(S(=O)(=O)N2CCOCC2)c1)C1CCS(=O)(=O)C1 (centres undefined)	none
CCN(CC)S(=O)(=O)c1cccc(NC(=O)/C=C/c2cccc([N+](=O)[O-])c2)c1	M5 antag 33
Cc1scc(C(=O)NNC(=S)NC(C)c2ccccc2)c1C (centres undefined)	none
CC(OC(=O)C1CCN(c2ccc(C(F)(F)F)cn2)CC1)C(=O)c1ccccc1 (centres undefined)	none
O=C(N/N=C/c1ccc(Cl)cc1Cl)c1n[nH]c2c1CCCC2	CHRM4 PAM 26
O=C(NC1CCCC1)C1CC(=O)N(c2ccccc2)C1 (centres undefined)	none
CCn1c(SCC(=O)NC2CCCCC2)nnc1-c1cccnc1	none
Cc1cc(-c2ccc(S(=O)(=O)N3CCN(C)CC3)s2)on1	M5 antag 35
CCOC(=O)N1CCN(CCC(=O)Nc2ccc(F)c(F)c2)CC1	none
Cc1cc(C)n(-c2nc(Nc3ccccc3)nc(-n3nc(C)cc3C)n2)n1	none
CC(=O)NCCNC(=O)c1ccc(NC2=NC3CS(=O)(=O)CC3S2)cc1 (centres undefined)	M5 PAM 27, M5 antag 29
O=C(COC(=O)c1cccc([N+](=O)[O-])c1)Nc1ccc(Cl)cn1	none
Cc1sc2ncnc(NCc3ccccc3)c2c1C	M5 antag 29
O=C(CC(c1ccccc1O)N1CCCCC1)N1CCCCC1 (centres undefined)	CHRM4 antagonist 77.9
O=C(C(=O)N1CCN(C(=O)c2ccco2)CC1)c1cc2ccccc2o1	none
COC(=O)[C@@]1(Sc2ccc(C)cc2)CC(=O)N(c2ccc(Cl)cc2)[C@@H]1c1ccccc1	none
CC(C)N(Cc1nccn1C)C(=O)c1cc(COc2ccc(F)cc2Cl)on1	M5 antag 31
Cc1ccc(S(=O)(=O)NNC(=O)CC#N)cc1	M5 PAM 21
